Measured values reported in ChEMBL document CHEMBL1255404, “Spread of OXA-48-encoding plasmid in Turkey and beyond” (2010).
≈ marks a conversion by molar mass, not a printed value.

Assays:
Type in all cases: functional
Escherichia coli [1] = assay: Antimicrobial activity against Escherichia coli isolate J53 harboring pA-1 containing beta-lactamase OXA-48 located within transposon Tn1999 by Etest method
Procedure, shortened: (§1)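 β-Lactam MICs read with Etest strips. Strains are E. coli J53 recipient and J53 transconjugants carrying OXA-48-positive plasmids recovered from clinical enterobacterial isolates.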

Escherichia coli [2] = assay: Antimicrobial activity against Escherichia coli isolate A expressing beta-lactamase OXA-48 and TEM-150 by Etest method
Escherichia coli [3] = assay: Antimicrobial activity against Escherichia coli isolate J53 harboring p3A containing beta-lactamase OXA-48 located within transposon Tn1999 by Etest method; procedure, shortened: as §1
Klebsiella pneumoniae [4] = assay: Antimicrobial activity against Klebsiella pneumoniae isolate KpBIC expressing beta-lactamase OXA-48 by Etest method
Procedure, shortened: (§2)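 MICs of β-lactams read from Etest strips. The test organisms are carbapenem-resistant, OXA-48-positive clinical Enterobacteriaceae isolates recovered from Turkey, Lebanon, Egypt, France and Belgium.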

Escherichia coli [5] = assay: Antimicrobial activity against Escherichia coli isolate J53 harboring pBb containing beta-lactamase OXA-48 located within transposon Tn1999.2 by Etest method; procedure, shortened: as §1
Klebsiella pneumoniae [6] = assay: Antimicrobial activity against Klebsiella pneumoniae isolate Kp4A expressing beta-lactamase OXA-48 and CTX-M-15 by Etest method
Klebsiella pneumoniae [7] = assay: Antimicrobial activity against Klebsiella pneumoniae isolate Kp7A expressing beta-lactamase OXA-48 by Etest method; procedure, shortened: as §2
Escherichia coli [8] = assay: Antimicrobial activity against Escherichia coli isolate J53 harboring p7A containing beta-lactamase OXA-48 located within transposon Tn1999 by Etest method; procedure, shortened: as §1
Escherichia coli [9] = assay: Antimicrobial activity against Escherichia coli isolate J53 harboring pEnc2 containing beta-lactamase OXA-48 located within transposon Tn1999 by Etest method; procedure, shortened: as §1
Klebsiella pneumoniae [10] = assay: Antimicrobial activity against Klebsiella pneumoniae isolate Kp3A expressing beta-lactamase OXA-48 by Etest method; procedure, shortened: as §2
Enterobacter cloacae [11] = assay: Antimicrobial activity against Enterobacter cloacae isolate 1 expressing beta-lactamase OXA-48 and SHV-5 by Etest method
Enterobacter cloacae [12] = assay: Antimicrobial activity against Enterobacter cloacae isolate 2 expressing beta-lactamase OXA-48 and SHV-5 by Etest method
Klebsiella pneumoniae [13] = assay: Antimicrobial activity against Klebsiella pneumoniae isolate Kp11978 expressing beta-lactamase OXA-48, SHV-2a and TEM-1 by Etest method
Escherichia coli [14] = assay: Antimicrobial activity against Escherichia coli isolate J53 harboring p6A containing beta-lactamase OXA-48 located within transposon Tn1999 by Etest method; procedure, shortened: as §1
Escherichia coli [15] = assay: Antimicrobial activity against Escherichia coli isolate J53 by Etest method; procedure, shortened: as §1
Escherichia coli [16] = assay: Antimicrobial activity against Escherichia coli isolate J53 harboring pL containing beta-lactamase OXA-48 located within transposon Tn1999.2 by Etest method; procedure, shortened: as §1
Klebsiella pneumoniae [17] = assay: Antimicrobial activity against Klebsiella pneumoniae isolate KpBEL expressing beta-lactamase OXA-48 by Etest method; procedure, shortened: as §2
Klebsiella pneumoniae [18] = assay: Antimicrobial activity against Klebsiella pneumoniae isolate Kp6A expressing beta-lactamase OXA-48 and TEM-150 by Etest method
Klebsiella pneumoniae [19] = assay: Antimicrobial activity against Klebsiella pneumoniae isolate KpL expressing beta-lactamase OXA-48 by Etest method
Escherichia coli [20] = assay: Antimicrobial activity against Escherichia coli isolate J53 harboring pCF containing beta-lactamase OXA-48 located within transposon Tn1999 by Etest method; procedure, shortened: as §1
Providencia rettgeri = assay: Antimicrobial activity against Providencia rettgeri isolate expressing beta-lactamase OXA-48 and TEM-101 by Etest method
Escherichia coli [21] = assay: Antimicrobial activity against Escherichia coli isolate J53 harboring p5A containing beta-lactamase OXA-48 located within transposon Tn1999 by Etest method; procedure, shortened: as §1
Klebsiella pneumoniae [22] = assay: Antimicrobial activity against Klebsiella pneumoniae isolate KpI-2 expressing beta-lactamase OXA-48 and CTX-M-15 by Etest method
Escherichia coli [23] = assay: Antimicrobial activity against Escherichia coli isolate J53 harboring p4A containing beta-lactamase OXA-48 located within transposon Tn1999 by Etest method; procedure, shortened: as §1
Escherichia coli [24] = assay: Antimicrobial activity against Escherichia coli isolate J53 harboring pI-1 containing beta-lactamase OXA-48 located within transposon Tn1999.2 by Etest method; procedure, shortened: as §1
Escherichia coli [25] = assay: Antimicrobial activity against Escherichia coli isolate J53 harboring pI-2 containing beta-lactamase OXA-48 located within transposon Tn1999.2 by Etest method; procedure, shortened: as §1
Escherichia coli [26] = assay: Antimicrobial activity against Escherichia coli isolate TOP10 harboring pPR containing beta-lactamase and TEM-101 by Etest method
Procedure, shortened: (§3)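 β-Lactam MICs read with Etest strips. Strains are E. coli TOP10 host and TOP10 transformants made with plasmid DNA extract when conjugation failed. Transformants were selected on LB agar with ticarcillin 50 μg/ml.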

Klebsiella pneumoniae [27] = assay: Antimicrobial activity against Klebsiella pneumoniae isolate Kp5A expressing beta-lactamase OXA-48 and SHV-5 by Etest method
Escherichia coli [28] = assay: Antimicrobial activity against Escherichia coli isolate TOP10 harboring pBIC containing beta-lactamase OXA-48 located within transposon Tn1999.2 by Etest method; procedure, shortened: as §3
Escherichia coli [29] = assay: Antimicrobial activity against Escherichia coli isolate J53 harboring pE containing beta-lactamase OXA-48 located within transposon Tn1999.2 by Etest method; procedure, shortened: as §1
Escherichia coli [30] = assay: Antimicrobial activity against Escherichia coli isolate J53 harboring pBEL containing beta-lactamase OXA-48 located within transposon Tn1999.2 by Etest method; procedure, shortened: as §1
Klebsiella pneumoniae [31] = assay: Antimicrobial activity against Klebsiella pneumoniae isolate KpE expressing beta-lactamase OXA-48 and CTX-M-15 by Etest method
Klebsiella pneumoniae [32] = assay: Antimicrobial activity against Klebsiella pneumoniae isolate KpI-1 expressing beta-lactamase OXA-48 and CTX-M-15 by Etest method
Citrobacter freundii = assay: Antimicrobial activity against Citrobacter freundii isolate expressing beta-lactamase OXA-48 by Etest method
Escherichia coli [33] = assay: Antimicrobial activity against Escherichia coli isolate J53 harboring pEcA containing beta-lactamase OXA-48 located within transposon Tn1999.2 by Etest method; procedure, shortened: as §1
Escherichia coli [34] = assay: Antimicrobial activity against Escherichia coli isolate TOP10 by Etest method; procedure, shortened: as §3
Escherichia coli [35] = assay: Antimicrobial activity against Escherichia coli isolate J53 harboring pEnc1 containing beta-lactamase OXA-48 located within transposon Tn1999 by Etest method; procedure, shortened: as §1
Klebsiella pneumoniae [36] = assay: Antimicrobial activity against Klebsiella pneumoniae isolate KpB expressing OXA-48 and CTX-M-15 by Etest method

Row | SMILES | MIC (Escherichia coli [1]) [µg/mL] | MIC (Escherichia coli [2]) [µg/mL] | MIC (Escherichia coli [3]) [µg/mL] | MIC (Klebsiella pneumoniae [4]) [µg/mL] | MIC (Escherichia coli [5]) [µg/mL] | MIC (Klebsiella pneumoniae [6]) [µg/mL] | MIC (Klebsiella pneumoniae [7]) [µg/mL] | MIC (Escherichia coli [8]) [µg/mL] | MIC (Escherichia coli [9]) [µg/mL] | MIC (Klebsiella pneumoniae [10]) [µg/mL] | MIC (Enterobacter cloacae [11]) [µg/mL] | MIC (Enterobacter cloacae [12]) [µg/mL] | MIC (Klebsiella pneumoniae [13]) [µg/mL] | MIC (Escherichia coli [14]) [µg/mL] | MIC (Escherichia coli [15]) [µg/mL] | MIC (Escherichia coli [16]) [µg/mL] | MIC (Klebsiella pneumoniae [17]) [µg/mL] | MIC (Klebsiella pneumoniae [18]) [µg/mL] | MIC (Klebsiella pneumoniae [19]) [µg/mL] | MIC (Escherichia coli [20]) [µg/mL] | other results
1 | CC(C)(O/N=C(\C(=O)N[C@@H]1C(=O)N2C(C(=O)[O-])=C(C[n+]3ccccc3)CS[C@H]12)c1csc(N)n1)C(=O)O [CEFTAZIDIME] | 0.12 (≈ 0.22 µM) | 512 (≈ 937 µM) | 0.25 (≈ 0.457 µM) | 0.12 (≈ 0.22 µM) | 1 (≈ 1.83 µM) | 512 (≈ 937 µM) | 0.12 (≈ 0.22 µM) | 0.12 (≈ 0.22 µM) | 0.75 (≈ 1.37 µM) | 0.25 (≈ 0.457 µM) | > 512 | 32 (≈ 58.5 µM) | 512 (≈ 937 µM) | 0.12 (≈ 0.22 µM) | 0.06 (≈ 0.11 µM) | 0.75 (≈ 1.37 µM) | 1 (≈ 1.83 µM) | 512 (≈ 937 µM) | 0.75 (≈ 1.37 µM) | 0.75 (≈ 1.37 µM) | MIC (Providencia rettgeri): 512 µg/mL (≈ 937 µM); MIC (Escherichia coli [21]): 0.12 µg/mL (≈ 0.22 µM); MIC (Klebsiella pneumoniae [22]): 512 µg/mL (≈ 937 µM); MIC (Escherichia coli [23]): 0.12 µg/mL (≈ 0.22 µM); MIC (Escherichia coli [24]): 0.12 µg/mL (≈ 0.22 µM); MIC (Escherichia coli [25]): 0.12 µg/mL (≈ 0.22 µM); MIC (Escherichia coli [26]): 512 µg/mL (≈ 937 µM); MIC (Klebsiella pneumoniae [27]): 512 µg/mL (≈ 937 µM); MIC (Escherichia coli [28]): 0.12 µg/mL (≈ 0.22 µM); MIC (Escherichia coli [29]): 0.12 µg/mL (≈ 0.22 µM); MIC (Escherichia coli [30]): 0.75 µg/mL (≈ 1.37 µM); MIC (Klebsiella pneumoniae [31]): 512 µg/mL (≈ 937 µM); MIC (Klebsiella pneumoniae [32]): 512 µg/mL (≈ 937 µM); MIC (Citrobacter freundii): 512 µg/mL (≈ 937 µM); MIC (Escherichia coli [33]): 0.75 µg/mL (≈ 1.37 µM); MIC (Escherichia coli [34]): 0.06 µg/mL (≈ 0.11 µM); MIC (Escherichia coli [35]): 0.75 µg/mL (≈ 1.37 µM); MIC (Klebsiella pneumoniae [36]): > 512 µg/mL
2 | CC(=O)OCC1=C(C(=O)O)N2C(=O)[C@@H](NC(=O)Cc3cccs3)[C@H]2SC1 [CEPHALOTHIN] | 0.5 (≈ 1.26 µM) | > 512 | 16 (≈ 40.4 µM) | > 512 | 16 (≈ 40.4 µM) | > 512 | > 512 | 16 (≈ 40.4 µM) | 16 (≈ 40.4 µM) | > 512 | > 512 | > 512 | > 512 | 16 (≈ 40.4 µM) | 4 (≈ 10.1 µM) | 8 (≈ 20.2 µM) | 16 (≈ 40.4 µM) | > 512 | 32 (≈ 80.7 µM) | > 512 | MIC (Providencia rettgeri): > 512 µg/mL; MIC (Escherichia coli [21]): 16 µg/mL (≈ 40.4 µM); MIC (Klebsiella pneumoniae [22]): > 512 µg/mL; MIC (Escherichia coli [23]): 16 µg/mL (≈ 40.4 µM); MIC (Escherichia coli [24]): 16 µg/mL (≈ 40.4 µM); MIC (Escherichia coli [25]): 16 µg/mL (≈ 40.4 µM); MIC (Escherichia coli [26]): 16 µg/mL (≈ 40.4 µM); MIC (Klebsiella pneumoniae [27]): > 512 µg/mL; MIC (Escherichia coli [28]): 16 µg/mL (≈ 40.4 µM); MIC (Escherichia coli [29]): 16 µg/mL (≈ 40.4 µM); MIC (Escherichia coli [30]): 16 µg/mL (≈ 40.4 µM); MIC (Klebsiella pneumoniae [31]): > 512 µg/mL; MIC (Klebsiella pneumoniae [32]): > 512 µg/mL; MIC (Citrobacter freundii): > 512 µg/mL; MIC (Escherichia coli [33]): 16 µg/mL (≈ 40.4 µM); MIC (Escherichia coli [34]): 4 µg/mL (≈ 10.1 µM); MIC (Escherichia coli [35]): 16 µg/mL (≈ 40.4 µM); MIC (Klebsiella pneumoniae [36]): > 512 µg/mL
